Measured values reported in ChEMBL document CHEMBL3992547, “Antimicrobial activity of rhodanine-3-acetic acid derivatives” (Bioorg Med Chem, 2017).
In brackets after ≈: the same amount, converted by molar mass. Activity calls are given as the source filed them. No cut-off for these calls is given here.

How the values were obtained:
[1] = test system: Mycobacterium tuberculosis; assay: Antimycobacterial activity against Mycobacterium tuberculosis H37Rv 331/88 measured after 14 days by micromethod; type: functional; settings: H37Rv 331/88, 336 h
[2] = test system: Mycobacterium tuberculosis; assay: Antimycobacterial activity against Mycobacterium tuberculosis H37Rv 331/88 measured after 21 days by micromethod; type: functional; settings: H37Rv 331/88, 504 h
Mycobacterium avium [3] = assay: Antimycobacterial activity against Mycobacterium avium 330/88 measured after 14 days by micromethod; type: functional; settings: 330/88, 336 h
Mycobacterium avium [4] = assay: Antimycobacterial activity against Mycobacterium avium 330/88 measured after 21 days by micromethod; type: functional; settings: 330/88, 504 h
Mycobacterium kansasii [5] = assay: Antimycobacterial activity against Mycobacterium kansasii isolate 235/80 after 7 days by micromethod; type: functional; settings: isolate 235/80, 168 h
Mycobacterium kansasii [6] = assay: Antimycobacterial activity against Mycobacterium kansasii isolate 235/80 after 14 days by micromethod; type: functional; settings: isolate 235/80, 336 h
Mycobacterium kansasii [7] = assay: Antimycobacterial activity against Mycobacterium kansasii isolate 235/80 after 21 days by micromethod; type: functional; settings: isolate 235/80, 504 h
Mycobacterium kansasii [8] = assay: Antimycobacterial activity against Mycobacterium kansasii isolate 6509/96 after 7 days by micromethod; type: functional; settings: isolate 6509/96, 168 h
Mycobacterium kansasii [9] = assay: Antimycobacterial activity against Mycobacterium kansasii isolate 6509/96 after 14 days by micromethod; type: functional; settings: isolate 6509/96, 336 h
Mycobacterium kansasii [10] = assay: Antimycobacterial activity against Mycobacterium kansasii isolate 6509/96 after 21 days by micromethod; type: functional; settings: isolate 6509/96, 504 h
[11] = Solubility of the compound in Sula's semisynthetic medium up to 1 mM; type: physicochemical
Staphylococcus aureus [12] = assay: Antibacterial activity against Staphylococcus aureus CCM 4516/08 incubated for 24 hrs under dark condition by microdilution broth assay; type: functional; settings: CCM 4516/08, 24 h
Outline: (§1)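 Broth microdilution per M07-A07, modified, in Mueller-Hinton broth adjusted to pH 7.4 (±0.2). Inoculum is prepared in sterile water to McFarland 0.5 (1.5 × 10⁸ CFU/mL). Plates are incubated in the dark at 35 °C in humid air. MIC is read after 24 and 48 h as at least 95% growth reduction versus control (IC₉₅).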

Staphylococcus aureus [13] = assay: Antibacterial activity against Staphylococcus aureus CCM 4516/08 incubated for 48 hrs under dark condition by microdilution broth assay; type: functional; settings: CCM 4516/08, 48 h; outline: as §1
Staphylococcus aureus [14] = assay: Antibacterial activity against methicillin-resistant Staphylococcus aureus H 5996/08 incubated for 24 hrs under dark condition by microdilution broth assay; type: functional; settings: H 5996/08, 24 h
Outline: (§2)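 Microdilution broth method modified per M07-A07, in Mueller-Hinton broth adjusted to pH 7.4 (±0.2). Inoculum made in sterile water to 0.5 McFarland (1.5 × 10⁸ CFU/mL). Plates incubated in the dark at 35 °C in a humid atmosphere, with reads at 24 and 48 h. MIC taken as at least 95% growth reduction (IC₉₅) versus control.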

Staphylococcus aureus [15] = assay: Antibacterial activity against methicillin-resistant Staphylococcus aureus H 5996/08 incubated for 48 hrs under dark condition by microdilution broth assay; type: functional; settings: H 5996/08, 48 h; outline: as §2
[16] = test system: Staphylococcus epidermidis; assay: Antibacterial activity against Staphylococcus epidermidis H 6966/08 incubated for 24 hrs under dark condition by microdilution broth assay; type: functional; settings: H 6966/08, 24 h; outline: as §1
[17] = test system: Staphylococcus epidermidis; assay: Antibacterial activity against Staphylococcus epidermidis H 6966/08 incubated for 48 hrs under dark condition by microdilution broth assay; type: functional; settings: H 6966/08, 48 h; outline: as §1
Escherichia coli [18] = assay: Antibacterial activity against Escherichia coli CCM 4517 incubated for 24 hrs under dark condition by microdilution broth assay; type: functional; settings: CCM 4517, 24 h; outline: as §1
Escherichia coli [19] = assay: Antibacterial activity against Escherichia coli CCM 4517 incubated for 48 hrs under dark condition by microdilution broth assay; type: functional; settings: CCM 4517, 48 h; outline: as §1
Klebsiella pneumoniae [20] = assay: Antibacterial activity against Klebsiella pneumoniae D 11750/08 up to 500 uM incubated for 24 to 48 hrs under dark condition by microdilution broth assay; type: functional; outline: as §1
Klebsiella pneumoniae [21] = assay: Antibacterial activity against ESBL positive Klebsiella pneumoniae J 14368/08 up to 500 uM incubated for 24 to 48 hrs under dark condition by microdilution broth assay; type: functional; outline: as §1
Pseudomonas aeruginosa = assay: Antibacterial activity against Pseudomonas aeruginosa CCM 1961 up to 500 uM incubated for 24 to 48 hrs under dark condition by microdilution broth assay; type: functional; outline: as §1
Pichia kudriavzevii = assay: Antifungal activity against Candida krusei E28 after 24 to 48 hrs hrs by microdilution broth assay; type: functional
Outline: (§3)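 Broth microdilution per CLSI M27-A3 and M38-A2 in RPMI 1640 with glutamine, buffered to pH 7.0 with MOPS. Compounds are diluted in DMSO. Final inoculum is 5 × 10³ CFU/mL for yeasts and 0.5–5 × 10⁴ CFU/mL for moulds. Plates are incubated in the dark at 35 °C in humid air and read visually and/or at 540 nm after 24 and 48 h. MIC is ≥80% growth reduction (IC₈₀) for yeasts and ≥50% (IC₅₀) for filamentous fungi.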

Lichtheimia corymbifera = assay: Antifungal activity against Absidia corymbifera 272 after 24 to 48 hrs hrs by microdilution broth assay; type: functional; outline: as §3
Enterococcus [22] = assay: Antibacterial activity against Enterococcus sp. J 14365/08 incubated for 24 hrs under dark condition by microdilution broth assay; settings: J 14365/08, 24 h
Enterococcus [23] = assay: Antibacterial activity against Enterococcus sp. J 14365/08 incubated for 48 hrs under dark condition by microdilution broth assay; settings: J 14365/08, 48 h

Structure (SMILES) | MIC [1] [µM] | MIC [2] [µM] | MIC (Mycobacterium avium [3]) [µM] | MIC (Mycobacterium avium [4]) [µM] | MIC (Mycobacterium kansasii [5]) [µM] | MIC (Mycobacterium kansasii [6]) [µM] | MIC (Mycobacterium kansasii [7]) [µM] | MIC (Mycobacterium kansasii [8]) [µM] | MIC (Mycobacterium kansasii [9]) [µM] | MIC (Mycobacterium kansasii [10]) [µM] | solubility [11] | MIC95 (Staphylococcus aureus [12]) [µM] | MIC95 (Staphylococcus aureus [13]) [µM] | MIC95 (Staphylococcus aureus [14]) [µM] | MIC95 (Staphylococcus aureus [15]) [µM] | MIC95 [16] [µM] | MIC95 [17] [µM] | MIC95 (Escherichia coli [18]) [µM] | MIC95 (Escherichia coli [19]) [µM] | Activity (Klebsiella pneumoniae [20]) | also measured
O=C(CN1C(=O)/C(=C/c2cc(Cl)ccc2O)SC1=S)Nc1ccc(Cl)cc1 | 16 (≈ 7.03 µg/mL) | 32 (≈ 14.1 µg/mL) | 250 (≈ 110 µg/mL) | 250 (≈ 110 µg/mL) | 125 (≈ 54.9 µg/mL) | 125 (≈ 54.9 µg/mL) | 250 (≈ 110 µg/mL) | 125 (≈ 54.9 µg/mL) | 250 (≈ 110 µg/mL) | 250 (≈ 110 µg/mL) | Insoluble | 250 (≈ 110 µg/mL) | > 250 | 125 (≈ 54.9 µg/mL) | > 250 | 250 (≈ 110 µg/mL) | > 250 | > 250 | > 250 | inactive | Activity (Klebsiella pneumoniae [21]): inactive; Activity (Pseudomonas aeruginosa): inactive; Activity (Pichia kudriavzevii): inactive; Activity (Lichtheimia corymbifera): inactive; MIC95 (Enterococcus [22]): > 250 µM; MIC95 (Enterococcus [23]): > 250 µM
O=C(O)CN1C(=O)/C(=C/c2cc(Cl)ccc2O)SC1=S | 32 (≈ 10.6 µg/mL) | 62.5 (≈ 20.6 µg/mL) | 62.5 (≈ 20.6 µg/mL) | 62.5 (≈ 20.6 µg/mL) | 32 (≈ 10.6 µg/mL) | 62.5 (≈ 20.6 µg/mL) | 62.5 (≈ 20.6 µg/mL) | 32 (≈ 10.6 µg/mL) | 62.5 (≈ 20.6 µg/mL) | 125 (≈ 41.2 µg/mL) | Soluble | 250 (≈ 82.4 µg/mL) | 250 (≈ 82.4 µg/mL) | 125 (≈ 41.2 µg/mL) | 125 (≈ 41.2 µg/mL) | 62.5 (≈ 20.6 µg/mL) | 62.5 (≈ 20.6 µg/mL) | 500 (≈ 165 µg/mL) | > 500 | inactive | Activity (Klebsiella pneumoniae [21]): inactive; Activity (Pseudomonas aeruginosa): inactive; Activity (Pichia kudriavzevii): inactive; Activity (Lichtheimia corymbifera): inactive; MIC95 (Enterococcus [22]): 125 µM (≈ 41.2 µg/mL); MIC95 (Enterococcus [23]): 500 µM (≈ 165 µg/mL)
O=C(CN1C(=O)/C(=C/c2cc(Br)ccc2O)SC1=S)Nc1ccc(Cl)cc1 | 32 (≈ 15.5 µg/mL) | 62.5 (≈ 30.2 µg/mL) | 500 (≈ 242 µg/mL) | 500 (≈ 242 µg/mL) | 500 (≈ 242 µg/mL) | > 500 | > 500 | 125 (≈ 60.5 µg/mL) | 250 (≈ 121 µg/mL) | 500 (≈ 242 µg/mL) | Soluble | 500 (≈ 242 µg/mL) | 500 (≈ 242 µg/mL) | 500 (≈ 242 µg/mL) | 500 (≈ 242 µg/mL) | 500 (≈ 242 µg/mL) | 500 (≈ 242 µg/mL) | > 500 | > 500 | inactive | Activity (Klebsiella pneumoniae [21]): inactive; Activity (Pseudomonas aeruginosa): inactive; Activity (Pichia kudriavzevii): inactive; Activity (Lichtheimia corymbifera): inactive; MIC95 (Enterococcus [22]): 500 µM (≈ 242 µg/mL); MIC95 (Enterococcus [23]): 500 µM (≈ 242 µg/mL)
O=C(CN1C(=O)/C(=C/c2ccccn2)SC1=S)Nc1ccc(Cl)cc1 | > 250 | > 250 | > 250 | > 250 | > 250 | > 250 | > 250 | > 250 | > 250 | > 250 | Soluble | > 125 | > 125 | > 125 | > 125 | > 125 | > 125 | > 125 | > 125 | inactive | Activity (Klebsiella pneumoniae [21]): inactive; Activity (Pseudomonas aeruginosa): inactive; Activity (Pichia kudriavzevii): inactive; Activity (Lichtheimia corymbifera): inactive; MIC95 (Enterococcus [22]): 125 µM (≈ 48.7 µg/mL); MIC95 (Enterococcus [23]): > 125 µM
COc1ccc(OC(=O)CN2C(=O)CSC2=S)cc1 | 1000 (≈ 297 µg/mL) | 1000 (≈ 297 µg/mL) | 1000 (≈ 297 µg/mL) | 1000 (≈ 297 µg/mL) | 1000 (≈ 297 µg/mL) | 1000 (≈ 297 µg/mL) | 1000 (≈ 297 µg/mL) | 1000 (≈ 297 µg/mL) | 1000 (≈ 297 µg/mL) | 1000 (≈ 297 µg/mL) | Soluble | > 500 | > 500 | > 500 | > 500 | 500 (≈ 149 µg/mL) | > 500 | > 500 | > 500 | inactive | Activity (Klebsiella pneumoniae [21]): inactive; Activity (Pseudomonas aeruginosa): inactive; Activity (Pichia kudriavzevii): inactive; Activity (Lichtheimia corymbifera): inactive; MIC95 (Enterococcus [22]): 500 µM (≈ 149 µg/mL); MIC95 (Enterococcus [23]): > 500 µM
O=C(CN1C(=O)CSC1=S)Nc1ccc([N+](=O)[O-])cc1 | 500 (≈ 156 µg/mL) | 500 (≈ 156 µg/mL) | 1000 (≈ 311 µg/mL) | 1000 (≈ 311 µg/mL) | 500 (≈ 156 µg/mL) | 500 (≈ 156 µg/mL) | 1000 (≈ 311 µg/mL) | 500 (≈ 156 µg/mL) | 500 (≈ 156 µg/mL) | 1000 (≈ 311 µg/mL) | Soluble | 500 (≈ 156 µg/mL) | 500 (≈ 156 µg/mL) | 500 (≈ 156 µg/mL) | 500 (≈ 156 µg/mL) | 250 (≈ 77.8 µg/mL) | 250 (≈ 77.8 µg/mL) | > 500 | > 500 | inactive | Activity (Klebsiella pneumoniae [21]): inactive; Activity (Pseudomonas aeruginosa): inactive; Activity (Pichia kudriavzevii): inactive; Activity (Lichtheimia corymbifera): inactive; MIC95 (Enterococcus [22]): 250 µM (≈ 77.8 µg/mL); MIC95 (Enterococcus [23]): 250 µM (≈ 77.8 µg/mL)
